Fewer inactive variants are shown than the library holds.
B1: tRNA (parent)
chain: GUUCCGUUGGCGUAAUGGUAACGCGUCUCCCUCCUAAGGAGAAGACUGCGGGUUCGAGUCCCGUACGGAACG

Variants of: B1
Experiment: yeast fitness relative to wild type (ratio to wild type); higher = fitter; tRNA-Arg(CCU), competitive growth, 37 C, YPD
In short: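 Gene amplicons from the start population and from each of six end populations were read by 100-nucleotide paired-end sequencing. Those end populations came from pooled Saccharomyces cerevisiae strains carrying tRNA-Arg(CCU) gene variants at the native locus, competed in YPD at 37°C for 24 hours. Fitness relative to wild type was worked out from changes in genotype frequencies. Genotypes needed ≥ 100 starting reads, and estimates < 0.5 were set to 0.5.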

Variant	yeast fitness
G23U U28G	0.552
C24A C55G	0.545
G23C U59G C60G	≤ 0.5
G23C C29A G38A	≤ 0.5
C24A C33A C66A	0.533
C24A C31G C66A	≤ 0.5
C24A C46A A70C	0.851
C24A U26G	0.655
G23C U54C U64A G68A	≤ 0.5
C24A C29U G50A	≤ 0.5
C24A A70C	0.8
C24A U32C C55A C60U	0.698
G23C G39C G67A	≤ 0.5
C24A C62U	0.724
C24A C62G	0.706
C24A C30U A45G A57U C62U	0.614
C24A C33U C34A A43U C46G	≤ 0.5
C24A A40G	0.551
C24A A40C	0.658
C24A U32C	0.612
G23C G44C C46U G58A	≤ 0.5

Variant	yeast fitness
C24A A40G C49A A65C	≤ 0.5
C24A A57G	0.601
C24A A57C	≤ 0.5
G23C G51A	0.671
G23U C33G G58C	≤ 0.5
C24A U28C U64C C66U	≤ 0.5
C24A U26G A43C	0.516
G23C C27G C61U C66U	≤ 0.5
G23C C29G C33U C46U C55U	≤ 0.5
C24A A42U G44A	0.581
G23C U26C C27U A42U	0.566
G23C C29G A43U G50A G63A A65C	≤ 0.5
C24A C46A	1.01
C24A C46U	1.1
C24A C49A	0.577
G23C G38C G52C G58A	≤ 0.5
G23C C29G A43U G50A A57G	≤ 0.5
G23C U35G A42U	≤ 0.5
G23C C27G U53C C61A G68A	≤ 0.5
C24A C49A C61G	≤ 0.5
C24A C33A C46U G67U	≤ 0.5

Variant	yeast fitness
C24A C27U U28G G68U	0.529
G23C C34U A36U C49A C66U	≤ 0.5
C24A A42U	0.659
C24A A43G G52A G58A	≤ 0.5
C24A A36C G48C G52C	≤ 0.5
C24A C31G C34U G68A	≤ 0.5
G23C C60G G68C	≤ 0.5
G23C G52C	0.523
G23C G52A	≤ 0.5
C24A A37C G38A A65G C66U	≤ 0.5
C24A G50A C66U	0.5
G23C C34U A36U C55A	0.581
C24A C30U A57U C62A	≤ 0.5
G23C G39A C62G	≤ 0.5
C24A C34U G41A	≤ 0.5
G23C C27A A45G G51C G68A	0.701
G23C C31G A40U G51A	0.656
G23C C31G G38C	≤ 0.5
G23C C49G C62U	≤ 0.5
C24A C33G A40C C55U G67A	≤ 0.5
G23C C49U	0.71

Variant	yeast fitness
G23C C33G A42U G56U C62U	≤ 0.5
C24A A36C A37C C46U C62G	≤ 0.5
G23C C61G G68C	0.5
C24A C29G A69G	≤ 0.5
G23C C27A A45G G51C G63A G68A	≤ 0.5
G23C U32A C49U	≤ 0.5
C24A C49G A69C	≤ 0.5
C24A C30U A65G A69U	≤ 0.5
G23C G58C	0.669
C24A C31U A42C G50A	≤ 0.5
G23C U53A C55U	0.563
G23C C31U C55A	≤ 0.5
C24A C30U A36G C46A	0.579
C24A G41C G48A	0.625
G23C U47C C60G	≤ 0.5
C24A C27A A42G A69U	≤ 0.5
G23C C33A A36U	0.529
G23C C31A A36U A70C	0.557
G23U A37U	≤ 0.5
C24A G39C A70C	0.601

— the RNAGym collection of RNA variant scans (doi:10.1126/science.aae0568)
